Measured values: ChEMBL document CHEMBL2034912, “Synthesis of 4-methylcoumarin derivatives containing 4,5-dihydropyrazole moiety to scavenge radicals and to protect DNA” (Eur J Med Chem, 2012)
Active and inactive are the calls of the source.

Key:
Type in all cases: functional
[1] = Antioxidant activity against AAPH-induced DNA oxidation assessed as decrease in thiobarbituric acid reactive substances at 80 to 200 uM measured every 120 mins by spectrophotometry
How it was run: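 DNA (final 2.0 mg/mL) and AAPH (final 4.0 mM) in phosphate buffer with 10.0 mM EDTA; test compounds added in DMSO across various concentrations; 2.0 mL aliquots incubated at 37 °C. Three tubes withdrawn every 120 min, cooled, treated with TBA and 3.0% trichloroacetic acid, then boiled 15 min; TBARS absorbance read. Inhibition period (t_inh) fitted linearly against concentration.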

[2] = Antioxidant activity assessed as ABTS radical scavenging activity at 40 uM
How it was run: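 ABTS (4.0 mM) oxidized with 1.41 mM K₂S₂O₈ for 16 h to form the radical cation, then diluted with ethanol to absorbance about 0.70. Compound added at 0.04 mM, and absorbance decay at 734 nm followed over time. Number of radicals trapped (n) is the depleted ABTS radical concentration divided by antioxidant concentration.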

[3] = tested on: Radical scavenging activity; test: Antioxidant activity assessed as DPPH radical scavenging activity at 40 uM
How it was run: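 DPPH dissolved in ethanol to absorbance about 1.00 at 517 nm (ε […] M⁻¹ cm⁻¹). Compound added as an ethanol solution at a single final concentration, and the decay of DPPH absorbance recorded.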

Measured: Activity

COc1cc(C2CC(c3c(O)ccc4c(C)cc(=O)oc34)=NN2C(C)=O)ccc1O (centres undefined)
active: all assays above

COc1cc(C2CC(c3c(O)ccc4c(C)cc(=O)oc34)=NN2)ccc1O (centres undefined)
active: all assays above

Cc1cc(=O)oc2c(C3=NNC(c4cccc([N+](=O)[O-])c4)C3)c(O)ccc12 (centres undefined)
active: all assays above

CC(=O)N1N=C(c2c(O)ccc3c(C)cc(=O)oc23)CC1c1ccccc1O (centres undefined)
active: all assays above

CC(=O)N1N=C(c2c(O)ccc3c(C)cc(=O)oc23)CC1c1ccc(O)cc1O (centres undefined)
active: all assays above

CC(=O)N1N=C(c2c(O)ccc3c(C)cc(=O)oc23)CC1c1ccc(O)c(O)c1 (centres undefined)
active: all assays above

O=c1ccc2cc3ccoc3c(O)c2o1
active: all assays above

CC(=O)N1N=C(c2c(O)ccc3c(C)cc(=O)oc23)CC1c1cccc([N+](=O)[O-])c1 (centres undefined)
active: all assays above
